Activity, Time and T data for five compounds are collected here from ChEMBL document CHEMBL1165909, “Analgesic, anti-pyretic and DNA cleavage studies of novel pyrimidine derivatives of coumarin moiety” (Eur J Med Chem, 2010).

For series [1], the system named is Rattus norvegicus. As to the kind of experiment: Acute toxicity in albino Wistar rat assessed as mortality at up to 3 g/kg, po after 24 hrs. Conditions: in vivo, 3000 mg/kg. Format: organism-based. Put shortly:
(§1)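 Albino rats of either sex, groups of six, dosed from 100 up to 3000 mg kg^-1 body weight. Watched continuously for 8 h for signs such as altered motor activity, ataxia, tremors, convulsions, sedation and lacrimation. Killed at 24 h; stomach, intestine and liver inspected under magnifying lenses for ulcer-haemorrhagic spots.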

Series [2] relates to Rattus norvegicus. As to the kind of experiment: Acute toxicity in albino Wistar rat assessed as sedation at up to 3 g/kg, po after 24 hrs. The class given is organism-based. As to conditions: in vivo, 3000 mg/kg. In outline: as §1
Series [3] concerns Rattus norvegicus. As to the kind of experiment: Acute toxicity in albino Wistar rat assessed as convulsion at up to 3 g/kg, po after 24 hrs. The class given is organism-based. Conditions: in vivo, 3000 mg/kg. Put shortly:
as §1

In series [4] the test system is Rattus norvegicus. As to the kind of experiment: Acute toxicity in albino Wistar rat assessed as tremors at up to 3 g/kg, po after 24 hrs. The class given is organism-based. As to conditions: in vivo, 3000 mg/kg. In outline:
as §1

In series [5] the test system is Rattus norvegicus. The series can be described thus: Acute toxicity in albino Wistar rat assessed as ulceration at up to 3 g/kg, po after 24 hrs. Format: organism-based. As to conditions: in vivo, 3000 mg/kg. Put shortly: as §1
Series [6] deals with Rattus norvegicus. The series can be described thus: Acute toxicity in albino Wistar rat assessed as haemorrhagic spots at up to 3 g/kg, po after 24 hrs. As to conditions: in vivo, 3000 mg/kg. Format: organism-based. Put shortly: as §1
The test system of series [7] is Rattus norvegicus. The series can be described thus: Acute toxicity in albino Wistar rat assessed as stomach ulcerhaemorrhagic spots at up to 3 g/kg, po after 24 hrs. Format: organism-based. Conditions: in vivo, 3000 mg/kg. In outline:
as §1

Series [8] concerns Rattus norvegicus. The series can be described thus: Acute toxicity in albino Wistar rat assessed as intestine ulcerhaemorrhagic spots at up to 3 g/kg, po after 24 hrs. Conditions: in vivo, 3000 mg/kg. Format: organism-based. In outline:
as §1

Series [9] concerns Rattus norvegicus. As to the kind of experiment: Analgesic activity in albino Wistar rat assessed as reaction time required for tail flicking at 25 mg/kg, po after 30 mins by tail-flick method (reference value: 3.97 +/- 0.287 sec). The class given is functional. A general note: Hot-plate and tail-flick tests time the reaction to a heat stimulus.
For series [10], the system named is Rattus norvegicus. The series can be described thus: Analgesic activity in albino Wistar rat assessed as reaction time required for tail flicking at 25 mg/kg, po after 60 mins by tail-flick method (reference value: 4 +/- 0.360 sec). The class given is functional.
Series [11] relates to Rattus norvegicus. The series can be described thus: Analgesic activity in albino Wistar rat assessed as reaction time required for tail flicking at 25 mg/kg, po after 90 mins by tail-flick method (reference value: 3.87 +/- 0.355 sec). The class given is functional.
In series [12] the test system is Rattus norvegicus. The series can be described thus: Antipyretic activity against brewer's yeast-induced hyperthermia in albino Wistar rat assessed as change in rectal temperature at 100 mg/kg, po after 1 hr (reference value: 33.78 +/- 0.18 degC). The class given is functional.
Series [13] deals with Rattus norvegicus. As to the kind of experiment: Antipyretic activity against brewer's yeast-induced hyperthermia in albino Wistar rat assessed as change in rectal temperature at 100 mg/kg, po after 3 hrs (reference value: 32.80 +/- 0.09 degC). Format: functional.
Series [14] relates to Rattus norvegicus. As to the kind of experiment: Antipyretic activity against brewer's yeast-induced hyperthermia in albino Wistar rat assessed as change in rectal temperature at 100 mg/kg, po after 5 hrs (reference value: 34.36 +/- 0.14 degC). Format: functional.
The subject of series [15] is Rattus norvegicus. The series can be described thus: Antipyretic activity against brewer's yeast-induced hyperthermia in albino Wistar rat assessed as change in rectal temperature at 100 mg/kg, po after 6 hrs (reference value: 33.44 +/- 0.18 degC). Format: functional.
For a further series, the system named is Nucleic Acid. The series can be described thus: Induction of Escherichia coli DNA cleavage at 25 mg after 24 hrs by agarose gel electrophoresis method. The class given is nucleic-acid assay. Put shortly:
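E. coli grown in nutrient broth 24 h at 37 °C. Genomic DNA isolated by SDS lysis, phenol (55 °C, 10 min), chloroform:isoamyl alcohol extraction and ethanol precipitation, dissolved in TAE. Compounds at 1 mg/ml in DMF added to DNA, incubated 2 h at 37 °C. Run on agarose gel at 50 V about 30 min, stained with ethidium bromide, bands compared with DNA marker.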

The source made the active and inactive calls. The rule behind the calls is not given here.

Consider `O=c1cc(COc2ccc(-c3cc(-c4ccccc4)nc(S)n3)cc2)c2ccc3ccccc3c2o1`, for which the Activity result with Rattus norvegicus [1], in the series on Rattus norvegicus [2], with Rattus norvegicus [3], with Rattus norvegicus [4], with Rattus norvegicus [5] and with Rattus norvegicus [6] was “Non-toxic” in each case. For the same compound, the Activity entry in the series with Rattus norvegicus [7] and with Rattus norvegicus [8] was “Non-toxic” in each case. The values for the Time in the series with Rattus norvegicus [9], with Rattus norvegicus [10] and in the series on Rattus norvegicus [11] were 4.52 s, 5.25 s and 6.25 s, respectively. The T in the series on Rattus norvegicus [12] came to 33.01 °C; in the series with Rattus norvegicus [13] it was 32 °C; with Rattus norvegicus [14], 33.09 °C; in the series on Rattus norvegicus [15] it was 32.5 °C. Besides, the result in the series with Nucleic Acid was Active.
For the compound `O=c1cc(COc2ccc(-c3cc(-c4ccccc4)nc(O)n3)cc2)c2ccc3ccccc3c2o1`, the Activity result in the series with Rattus norvegicus [1], in the series with Rattus norvegicus [2], in the series with Rattus norvegicus [3], in the series with Rattus norvegicus [4], in the series with Rattus norvegicus [5] and with Rattus norvegicus [6] was “Non-toxic” throughout. In addition, the Activity result in the series with Rattus norvegicus [7] and with Rattus norvegicus [8] was “Non-toxic” each time. For the same compound, the Time in the series on Rattus norvegicus [9] is 4.75 s; in the series with Rattus norvegicus [10], 6.25 s; in the series on Rattus norvegicus [11] it was 7.25 s. Further, the T with Rattus norvegicus [12] was determined as 32.25 °C; with Rattus norvegicus [13], 32.68 °C; in the series with Rattus norvegicus [14], 33.44 °C; in the series with Rattus norvegicus [15] it was 32.74 °C. The result in the series on Nucleic Acid was Active.
As to `O=c1cc(COc2ccc(-c3cc(-c4ccccc4)nc(O)n3)cc2)c2cc(Cl)ccc2o1`, the Activity entry in the series on Rattus norvegicus [1], in the series on Rattus norvegicus [2], in the series on Rattus norvegicus [3], in the series with Rattus norvegicus [4], in the series with Rattus norvegicus [5] and with Rattus norvegicus [6] was “Non-toxic” in each case. The Activity result in the series with Rattus norvegicus [7] and with Rattus norvegicus [8] was “Non-toxic” each time. In addition, the figures for the Time with Rattus norvegicus [9], in the series on Rattus norvegicus [10] and in the series on Rattus norvegicus [11] were 4.02 s, 4.04 s and 4.25 s, respectively. In addition, the T in the series with Rattus norvegicus [12] was found to be 33.18 °C; with Rattus norvegicus [13], 32.64 °C; with Rattus norvegicus [14] it was 33.28 °C; in the series on Rattus norvegicus [15], 32.61 °C. Moreover, the outcome in the series with Nucleic Acid was Active.
With `O=c1cc(COc2ccc(-c3cc(-c4ccccc4)nc(S)n3)cc2)c2c(ccc3ccccc32)o1`, the Activity result in the series with Rattus norvegicus [1], in the series with Rattus norvegicus [2], in the series with Rattus norvegicus [3], in the series with Rattus norvegicus [4], with Rattus norvegicus [5] and with Rattus norvegicus [6] was “Non-toxic” throughout. Further, the Activity result in the series on Rattus norvegicus [7] and in the series with Rattus norvegicus [8] was “Non-toxic” in each case. Further, the Time in the series with Rattus norvegicus [9] is given as 4.25 s; with Rattus norvegicus [10] it was 4.5 s. Further, the T worked out at 32.92 °C in the series on Rattus norvegicus [12], 31.98 °C in the series with Rattus norvegicus [13], 33.01 °C with Rattus norvegicus [14] and 32.66 °C in the series on Rattus norvegicus [15]. Moreover, in the series on Nucleic Acid, the outcome was Active.
`Nc1nc(-c2ccccc2)cc(-c2ccc(OCc3cc(=O)oc4ccc(Cl)cc34)cc2)n1`: the Activity result in the series with Rattus norvegicus [1], in the series with Rattus norvegicus [2], in the series on Rattus norvegicus [3], in the series with Rattus norvegicus [4], in the series on Rattus norvegicus [5] and with Rattus norvegicus [6] was “Non-toxic” in each case. Moreover, the Activity result in the series on Rattus norvegicus [7] and in the series with Rattus norvegicus [8] was “Non-toxic” each time. Moreover, the Time with Rattus norvegicus [9] stood at 5.02 s; with Rattus norvegicus [10], 7 s; in the series with Rattus norvegicus [11], 7.1 s. Besides, the T was 32.74 °C with Rattus norvegicus [12], 32.45 °C with Rattus norvegicus [13], 32.09 °C in the series with Rattus norvegicus [14] and 32.54 °C with Rattus norvegicus [15].
